Activity calls are given as the source filed them. No cut-off for these calls is given here.
Columns and labels:
Hepatitis C virus [1] = assay: Inhibition of HCV Con1 NS5B polymerase; assay type: functional, Hepatitis C virus (isolate Con1); details: 1b
Outline: (§1)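 The buffer is 20 mM HEPES pH 7.3, 7.5 mM DTT, 10 mM MgCl2, 60 mM NaCl, RNasin, BSA, GTP/ATP/UTP, and CTP supplemented to 20 nM. It uses 100 nM heteropolymer RNA template and 0.25 mM trinucleotide initiator. Incubation is 2 h at room temperature, then stopped with EDTA, and filter-bound label is counted. IC50 comes from 10 twofold dilutions in duplicate, averaged over two separate weighings.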

Hepatitis C virus [2] = assay: Inhibition of HCV Con1 NS5B polymerase M414T mutant; assay type: functional, Hepacivirus hominis; details: isolate Con1
Outline: (§2)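 Mutant Con1 NS5B (Δ21) at 30 nM was run in a de novo initiation assay with 100 nM heteropolymer RNA template and 0.25 mM trinucleotide initiator. Incubation: RT, 2 h, stopped with EDTA. Read-out: filter-bound label. IC50 from 10 twofold dilutions in duplicate; means of duplicates on two weighings.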

Hepatitis C virus [3] = assay: Inhibition of HCV Con1 NS5B polymerase C316N mutant; assay type: functional, Hepacivirus hominis; details: isolate Con1; outline: as §2
Hepatitis C virus [4] = assay: Inhibition of HCV Con1 NS5B polymerase C316Y mutant; assay type: functional, Hepacivirus hominis; details: isolate Con1; outline: as §2
Hepatitis C virus [5] = assay: Inhibition of HCV Con1 NS5B polymerase G554D mutant; assay type: functional, Hepacivirus hominis; details: isolate Con1; outline: as §2
Hepatitis C virus [6] = assay: Inhibition of HCV 1a NS5B polymerase; assay type: functional, Hepatitis C virus subtype 1a; outline: as §1
Hepatitis C virus [7] = assay: Selectivity ratio of IC50 for HCV Con1 NS5B polymerase M414T mutant to IC50 for HCV 1b Con1 NS5B polymerase; assay type: functional, Hepacivirus hominis, isolate Con1
[8] = test system: Hepatitis C virus genotype 3; assay: Inhibition of HCV genotype 3 NS5B polymerase up to 200 uM
Hepatitis C virus [9] = assay: Selectivity ratio of IC50 for HCV Con1 NS5B polymerase C316Y mutant to IC50 for HCV 1b Con1 NS5B polymerase; assay type: functional, Hepacivirus hominis, isolate Con1
[10] = test system: Hepatitis C virus genotype 4; assay: Inhibition of HCV genotype 4 NS5B polymerase up to 200 uM
[11] = test system: Hepatitis C virus genotype 2; assay: Inhibition of HCV genotype 2 NS5B polymerase up to 200 uM
Hepatitis C virus [12] = assay: Selectivity ratio of IC50 for HCV Con1 NS5B polymerase G554D mutant to IC50 for HCV 1b Con1 NS5B polymerase; assay type: functional, Hepacivirus hominis, isolate Con1

Compound	IC50 (Hepatitis C virus [1]) [µM]	further results
O=C(COc1cccc(F)c1C(=O)N1CCCC1)N[C@H](CO)Cc1ccccc1	> 20	–
CC(C)(C)CC[C@@]1(C)CC(C2=NS(=O)(=O)c3cc(NS(C)(=O)=O)ccc3N2)=C(O)c2ccccc21	–	IC50 (Hepatitis C virus [2]): 0.004 µM; IC50 (Hepatitis C virus [3]): 0.004 µM; IC50 (Hepatitis C virus [4]): 0.008 µM; IC50 (Hepatitis C virus [5]): 0.3 µM; IC50 (Hepatitis C virus [6]): 0.003 µM
O=C(COc1cccc(F)c1C(=O)N1CCCC1C1CCCCC1)N[C@H](CO)Cc1ccccc1 (stereo partly specified)	4	–
CCCN(CC1CC1)C(=O)c1c(F)cccc1OCC(=O)N[C@H](CO)Cc1ccccc1	2.6	–
O=C(COc1cccc(F)c1C(=O)NCCCCO)N[C@H](CO)Cc1ccccc1	> 20	–
CNC(=O)c1c(-c2ccc(F)cc2)oc2cc(N(CCO)S(C)(=O)=O)c(C3CC3)cc12 [NESBUVIR]	–	IC50 (Hepatitis C virus [2]): 0.06 µM; IC50 (Hepatitis C virus [3]): 0.12 µM; IC50 (Hepatitis C virus [4]): 2 µM; IC50 (Hepatitis C virus [5]): 0.05 µM; IC50 (Hepatitis C virus [6]): 0.04 µM
O=C(COc1cccc(F)c1C(=O)N1CCCCCC1)N[C@H](CO)Cc1ccccc1	2.6	–
O=C(COc1cccc(F)c1C(=O)N1CCCC1Cc1ccccn1)N[C@H](CO)Cc1ccccc1 (stereo partly specified)	> 20	–
O=C(COc1cccc(F)c1C(=O)NCCC1=CCCCC1)N[C@@H](CO)Cc1ccccc1	> 20	–
O=C(COc1cccc(F)c1C(=O)N1CCCC1c1cccc(Cl)c1)N[C@H](CO)Cc1ccccc1 (stereo partly specified)	1.9	–
COC[C@@H]1CCCN1C(=O)c1c(F)cccc1OCC(=O)N[C@H](CO)Cc1ccccc1	7.7	–
COC[C@H]1CCCN1C(=O)c1c(F)cccc1OCC(=O)N[C@H](CO)Cc1ccccc1	20	–
CCCCN(C)C(=O)c1c(F)cccc1OCC(=O)N[C@H](CO)Cc1ccccc1	–	Ratio IC50 (Hepatitis C virus [7]): 10; IC50 (Hepatitis C virus [2]): 10 µM; IC50 (Hepatitis C virus [3]): 0.9 µM; inhibition [8]: inactive; IC50 (Hepatitis C virus [4]): 90 µM; Ratio IC50 (Hepatitis C virus [9]): 100; IC50 (Hepatitis C virus [5]): 120 µM; inhibition [10]: inactive; inhibition [11]: inactive; Ratio IC50 (Hepatitis C virus [12]): 150; IC50 (Hepatitis C virus [6]): 43 µM
CC(C)(C)CCNC(=O)c1c(F)cccc1OCC(=O)N[C@H](CO)Cc1ccccc1	> 20	–
O=C(COc1cccc(F)c1C(=O)N[C@H](CO)Cc1ccccc1)NCCC1=CCCCC1	> 20	–
CCCCN(CC)C(=O)c1c(F)cccc1OCC(=O)N[C@H](CO)Cc1ccccc1	0.47	–
O=C(COc1cccc(F)c1C(=O)NCCC1CCCCC1)N[C@H](CO)Cc1ccccc1	> 20	–
CCCN(CCC)C(=O)c1c(F)cccc1OCC(=O)N[C@H](CO)Cc1ccccc1	2.7	–
CCOCCN(CCOCC)C(=O)c1c(F)cccc1OCC(=O)N[C@H](CO)Cc1ccccc1	> 20	–
CC1CCN(C(=O)c2c(F)cccc2OCC(=O)N[C@H](CO)Cc2ccccc2)CC1	2.3	–
O=C(COc1cccc(F)c1C(=O)N1CCCCC1)N[C@H](CO)Cc1ccccc1	> 20	–
O=C(COc1cccc(F)c1C(=O)NCCC1=CCCCC1)N[C@H](CO)Cc1ccccc1	4.3	–
CCCCNC(=O)c1c(F)cccc1OCC(=O)N[C@H](CO)Cc1ccccc1	> 20	–
C=CCN(CC=C)C(=O)c1c(F)cccc1OCC(=O)N[C@H](CO)Cc1ccccc1	2.2	–
COC[C@H](Cc1ccccc1)NC(=O)COc1cccc(F)c1C(=O)NCCC1=CCCCC1	> 20	–
C[S+]([O-])CCNC(=O)c1c(F)cccc1OCC(=O)N[C@H](CO)Cc1ccccc1 (stereo partly specified)	> 20	–

Further lines, with some results ahead:

IC50 (Hepatitis C virus [1]) [µM]	Compound	further results
> 20	O=C(COc1cccc(F)c1C(=O)NCCc1ccccc1)N[C@H](CO)Cc1ccccc1	–
4.3	COC(=O)[C@@H](Cc1ccccc1)N(C)C(=O)c1c(F)cccc1OCC(=O)N[C@H](CO)Cc1ccccc1	–
0.43	C[C@H](c1ccccc1)N(C)C(=O)c1c(F)cccc1OCC(=O)N[C@H](CO)Cc1ccccc1	–
2.3	CCCN(CC)C(=O)c1c(F)cccc1OCC(=O)N[C@H](CO)Cc1ccccc1	–
8	CCN(CCOC)C(=O)c1c(F)cccc1OCC(=O)N[C@H](CO)Cc1ccccc1	–
6	COCCN(C(=O)c1c(F)cccc1OCC(=O)N[C@H](CO)Cc1ccccc1)C(C)C	–
> 20	CCOc1cc(CCNC(=O)c2c(F)cccc2OCC(=O)N[C@H](CO)Cc2ccccc2)ccc1OC	–
4.6	COC(=O)[C@H](c1ccccc1)N(C)C(=O)c1c(F)cccc1OCC(=O)N[C@H](CO)Cc1ccccc1	–
17	CCCN(CCOC)C(=O)c1c(F)cccc1OCC(=O)N[C@H](CO)Cc1ccccc1	–
10	O=C(COc1cccc(F)c1C(=O)N1CCC(c2ccccc2)C1)N[C@H](CO)Cc1ccccc1 (stereo partly specified)	–
0.47	CC(C)CCN(C)C(=O)c1c(F)cccc1OCC(=O)N[C@H](CO)Cc1ccccc1	–
> 20	CC(C)CCNC(=O)c1c(F)cccc1OCC(=O)N[C@H](CO)Cc1ccccc1	–
6	CCCN(C)C(=O)c1c(F)cccc1OCC(=O)N[C@H](CO)Cc1ccccc1	–
7	CCN(C(=O)c1c(F)cccc1OCC(=O)N[C@H](CO)Cc1ccccc1)C(C)C	–
6	CCN(CC)C(=O)c1c(F)cccc1OCC(=O)N[C@H](CO)Cc1ccccc1	–
> 20	COCCNC(=O)c1c(F)cccc1OCC(=O)N[C@H](CO)Cc1ccccc1	–
20	CN(CCc1ccccc1)C(=O)c1c(F)cccc1OCC(=O)N[C@H](CO)Cc1ccccc1	–
